Assay results of several laboratories.

SMILES	target or system	assay	test system	setting	quantity	value
CCCCCCCCCCCCCCCC(=O)NP(=O)(O)O	Bacillus anthracis	microbial growth	STERNE34F2	–	MIC	> 200 µg/mL
O=C1NN=C(N=Cc2ccccc2)C1=NNn1c(-c2ccccc2)nc2ccccc2c1=O	Vibrio cholerae	microbial growth, broth dilution	–	24 h	MIC	114 µM
CCCCCCCCCCCC(=O)CP(=O)(O)O	Bacillus anthracis	microbial growth	STERNE34F2	–	MIC	50 µg/mL
OC[C@H]1O[C@@H](n2cnc3c(NC4CCCC4)ncnc32)[C@H](O)[C@@H]1O	–	MES seizures	rat	intraperitoneal	ED50	6.7 mg/kg
COc1ccc(OS(=O)(=O)NC(=O)CCCCc2ccccc2)cc1	Bacillus anthracis	microbial growth	STERNE34F2	–	MIC	200 µg/mL
CC(=O)C1=C(O)C(CC(C)C)NC1=O (stereo not drawn)	Stenotrophomonas maltophilia	microbial growth	ATCC13637	–	MIC	> 200 µg/mL
O=C(O)CCCCCCCCCCCCCCCc1ccccc1	Leishmania infantum	parasite growth	mouse Splenocyte	72 h, intracellular, amastigote	IC50	3 to 6 µM
CN[C@H](CC(C)C)C(=O)N[C@H]1C(=O)N[C@@H](CC(N)=O)C(=O)N[C@H]2C(=O)N[C@H]3C(=O)N[C@H](C(=O)N[C@H](C(=O)O)c4cc(O)cc(O)c4-c4cc3ccc4O)[C@H](O)c3ccc(c(Cl)c3)Oc3cc2cc(c3O[C@@H]2O[C@H](CO)[C@@H](O)[C@H](O)[C@H]2O[C@H]2C[C@](C)(N)[C@H](O)[C@H](C)O2)Oc2ccc(cc2Cl)[C@H]1O	Bifidobacterium	microbial growth, agar dilution	–	48 h	MIC	2 µg/mL
CC[C@H]1OC(=O)[C@H](C)[C@@H](O[C@H]2C[C@@](C)(OC)[C@@H](O)[C@H](C)O2)[C@H](C)[C@@H](O[C@@H]2O[C@H](C)C[C@H](N(C)C)[C@H]2O)[C@](C)(O)C[C@@H](C)C(=O)[C@H](C)[C@@H](O)[C@]1(C)O	Bacillus anthracis	microbial growth	34F2	–	MIC	3.13 µM
CCCCCCCCCCCCCCCC(=O)NS(=O)(=O)Oc1ccc(OC)cc1	Bacillus anthracis	microbial growth	STERNE34F2	–	MIC	3.12 µg/mL
CCOC(=O)Nc1ccc(NCc2ccc(F)cc2)cc1N	–	MES seizures	rat	oral	ED50	12.1 mg/kg
CC1=NN(CNc2ccc(Cl)cc2)C(=O)C1=NNn1c(-c2ccccc2)nc2ccccc2c1=O	Vibrio cholerae	microbial growth, broth dilution	–	24 h	MIC	103 µM
C=CCCCCCCCCC(=O)C(F)(F)P(=O)(O)O	Bacillus anthracis	microbial growth	STERNE34F2	–	MIC	> 200 µg/mL
CC1=NN(CNc2c(O)c(S(=O)(=O)O)cc3ccccc23)C(=O)C1=NNn1c(-c2ccccc2)nc2ccccc2c1=O	Vibrio cholerae	microbial growth, broth dilution	–	24 h	MIC	83.7 µM
CN[C@H](CC(C)C)C(=O)N[C@H]1C(=O)N[C@@H](CC(N)=O)C(=O)N[C@H]2C(=O)N[C@H]3C(=O)N[C@H](C(=O)N[C@H](C(=O)O)c4cc(O)cc(O)c4-c4cc3ccc4O)[C@H](O)c3ccc(c(Cl)c3)Oc3cc2cc(c3O[C@@H]2O[C@H](CO)[C@@H](O)[C@H](O)[C@H]2O[C@H]2C[C@](C)(N)[C@H](O)[C@H](C)O2)Oc2ccc(cc2Cl)[C@H]1O	Streptococcus pyogenes	microbial growth	–	–	MIC	0.25 µg/mL
CCCCCCCC/C=C\CCCCCCCCNC(=O)CP(=O)(O)O	Bacillus anthracis	microbial growth	STERNE34F2	–	MIC	0.1 µg/mL
O=C1NN=C(N=Cc2ccccc2O)C1=NNn1c(-c2ccccc2)nc2ccccc2c1=O	Vibrio cholerae	microbial growth, broth dilution	–	24 h	MIC	55.4 µM
CC(C)[C@H](N)C(=O)OCCCCCn1cnc2nc(NCc3ccc(Cl)c(Cl)c3)[nH]c(=O)c21	Bifidobacterium	microbial growth, agar dilution	–	48 h	MIC	32 µg/mL
